Assay outcomes deposited in PubChem by Broad Institute.
IDH1 R132H inh = inhibitors of IDH1 R132H reductase, primary screen, biochemical, plate reader, single point; inhibition, % at 10 µM; 70,000 tested, 0.18% active; diaphorase/resazurin fluorescence, 60 min; in the data active = inhibition above about 34%; inconclusive = no clear call, values can overlap the other calls; inactive = below about 11%;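 note: 0% = DMSO and 100% = no enzyme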
KDM4C inh = inhibitors of GASC-1 (KDM4C) histone demethylase, primary screen, biochemical, single concentration HTS. inhibition, % at 12.5 µM. 96,000 tested, 0.15% active. GST-KDM4C 2-372, H3K9me3 peptide, LANCE TR-FRET;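 active = mean replicate inhibition above about 25%, with at least 55% of replicates also reaching it, limit read from the data, passing the limit was not always enough; inconclusive = only one of those two conditions met; inactive = neither condition met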
Target sequence (Q9H3R0 2-372 limits assumed): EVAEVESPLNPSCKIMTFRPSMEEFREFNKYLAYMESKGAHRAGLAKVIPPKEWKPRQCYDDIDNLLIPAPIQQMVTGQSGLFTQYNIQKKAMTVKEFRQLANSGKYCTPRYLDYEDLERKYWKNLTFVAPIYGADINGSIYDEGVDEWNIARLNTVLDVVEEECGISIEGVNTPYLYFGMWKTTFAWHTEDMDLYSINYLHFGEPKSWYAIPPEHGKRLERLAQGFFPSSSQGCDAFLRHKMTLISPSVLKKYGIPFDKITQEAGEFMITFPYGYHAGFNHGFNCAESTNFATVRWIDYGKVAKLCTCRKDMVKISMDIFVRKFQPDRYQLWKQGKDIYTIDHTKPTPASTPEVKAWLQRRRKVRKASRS
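System – N-terminal GST-fused human GASC-1 (KDM4C) fragment, residues 2-372 · Input – enzyme final amount 10 nM · Technique – LANCE TR-FRET, Eu antibody, ULight-streptavidin, EDTA, ex 340 nm, em 618/671 nm · Medium – HEPES buffer, pH 7.5, plus ascorbate · Incubation – enzyme reaction 30 min, then detection 60 min, both room temperature · Reagent – H3K9me3 peptide with Fe(II)/2OG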
T cruzi growth-1 = T. cruzi intracellular proliferation inhibitors, primary screen, cell-based, beta-gal Tulahuen parasites, NIH3T3 host, luminescence | AID 624255, 2012 | T. cruzi beta-gal in NIH3T3, GalScreen luminescence, 90 h | inhibition, % at 8.34 µM | 77,000 tested, 5.9% active;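 active = mean inhibition above about 93%, with at least 55% of replicates each passing it, limit read from the data, passing the limit was not always enough; inconclusive = only one of those two conditions holds; inactive = neither condition holds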
T cruzi growth-2 = T. cruzi intracellular proliferation inhibitors, confirmation, cell-based, NIH3T3 host, beta-gal parasite, luminescence, cherry-pick; shares compounds with T cruzi growth-1; T. cruzi beta-gal in NIH3T3, GalScreen luminescence, 90 h; inhibition, % at 8.35 µM; 5,600 tested, 72% active;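 active = mean replicate inhibition above about 95% and at least 55% of replicates individually reaching it, limit read from the data; inconclusive = only one of the two criteria is met; inactive = neither criterion is met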
T cruzi growth-3 = inhibitors of intracellular T. cruzi replication, confirmation, NIH3T3 host cells, beta-gal parasites, cherry-pick, set 2; shares compounds with T cruzi growth-1; T. cruzi beta-gal in NIH3T3, GalScreen luminescence, 90 h; inhibition, % at 2.09 µM; 5,600 tested, 21% active; AID 651740, 2012;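 active = mean inhibition above about 95%, with at least 55% of replicates also reaching it, limit read from the data; inconclusive = meets just one of the two conditions; inactive = meets neither condition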;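 note: plate controls were neutral control median for no effect and positive control median for full effect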
3T3 cytotox = cytotoxicity in mouse NIH/3T3 fibroblasts, confirmation, cytotoxicity control for T. cruzi proliferation inhibitor project, cell-based, cherry-pick, single point | shares compounds with T cruzi growth-1 | NIH/3T3 viability, CellTiter-Glo ATP luminescence, 90 h | cytotoxicity (signal decrease), % at 8.35 µM | 5,600 tested, 14% active;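 active = mean signal decrease across replicates above about 35% based on untreated-well scatter, with enough replicates individually passing, limit read from the data; inconclusive = no rule stated though some were filed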;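 note: 0% = median of neutral control wells and 100% = median of positive control wells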
3T3 cytotox 2 = NIH/3T3 fibroblast cytotoxicity, confirmation, cytotoxicity control, cell-based, cherry-pick, single point, set 2; shares compounds with T cruzi growth-1; NIH/3T3 viability, CellTiter-Glo ATP luminescence, 90 h; inhibition, % at 24.9 µM; 5,600 tested, 56% active; AID 651744, 2012;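 active = mean loss of cell viability signal at or above a set limit, and enough replicates individually reaching it; inconclusive = meets only the mean limit or only the replicate share; inactive = meets neither condition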;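 note: 0% = median of neutral control wells and 100% = median of positive control wells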
The depositor's hits bear a star; ? = inconclusive; nt = not tested or not shown. This is one part of a sample in which hits are shown more often than they occur.

SMILES	IDH1 R132H inh	KDM4C inh	T cruzi growth-1	T cruzi growth-2	T cruzi growth-3	3T3 cytotox	3T3 cytotox 2
COc1ccc(S(=O)(=O)Nc2ccc3c(c2)C(=O)N([C@H](C)CO)C[C@H](C)[C@@H](CN(C)Cc2ccc(C(F)(F)F)cc2)OCCCC[C@@H](C)O3)cc1	nt	-1.0	97.7*	102.1*	37.6	8.9	84.2*
Cn1nnnc1SCC(=O)Nc1ccc([N+](=O)[O-])cc1	1.1	nt	nt	nt	nt	nt	nt
OC[C@@H]1[C@H](c2ccc(C3=CCCC3)cc2)[C@H]2CN(Cc3cccnc3)CCCCN12	nt	1.8	98.6	nt	nt	nt	nt
C[C@@H]1CCCCO[C@H](CN(C)C(=O)Cc2ccccc2)[C@H](C)CN([C@H](C)CO)C(=O)c2cc(NC(=O)Nc3ccccc3)ccc2O1	0.1	-0.1	103.0*	98.1*	15.7	-10.4	-14.6
COc1ccc(-c2ccc([C@H]3[C@H](C#N)N(C(=O)C4CC4)[C@H]3CO)cc2)cc1	nt	-1.6	78.5	nt	nt	nt	nt
C[C@H]1CN([C@@H](C)CO)C(=O)c2cccc(NC(=O)Nc3ccc(F)cc3)c2O[C@@H]1CN(C)Cc1ccc(Oc2ccccc2)cc1	2.3	-1.1	?	102.7*	85.3	4.6	36.8*
COc1ccc(Cl)cc1N(CC(=O)Nc1ccccc1Br)S(C)(=O)=O	0.1	nt	nt	nt	nt	nt	nt
C/C=C/c1ccc([C@H]2[C@@H](CO)N(C(=O)Nc3ccccc3F)[C@H]2C#N)cc1	1.3	-0.4	105.3*	87.2	56.4	10.2	48.1*
C[C@H](CO)N1C[C@H](C)[C@H](CN(C)Cc2ccc(Oc3ccccc3)cc2)Oc2ccc(NC(=O)c3ccncc3)cc2CC1=O	-0.5	-1.5	102.4*	102.2*	52.0	25.8	102.8*
OC[C@@H]1[C@H](c2ccc(-c3ccc(F)cc3)cc2)[C@@H]2CN(Cc3ccncc3)CCCCN12	nt	5.9	97.8*	105.5*	45.2	36.9*	103.5*
Cc1noc(C)c1NC(=O)Nc1ccc2c(c1)C(=O)N([C@H](C)CO)C[C@H](C)[C@H](CN(C)C(=O)Cc1ccccc1)OCCCC[C@H](C)O2	nt	0.0	106.0*	35.5	22.6	-8.1	-13.2
COc1ccc(OC)c(NC(=O)C(=O)NCc2ccco2)c1	-0.2	nt	nt	nt	nt	nt	nt
CCCNC(=O)N(C)C[C@H]1Oc2ncc(/C=C/c3ccccc3)cc2C(=O)N([C@H](C)CO)C[C@@H]1C	-0.2	-0.7	93.3	nt	nt	nt	nt
COc1cccc(C#Cc2ccc([C@@H]3[C@@H](CO)N(C(=O)C4CCC4)[C@H]3C#N)cc2)c1	nt	-1.1	90.2	nt	nt	nt	nt
COc1ccc(OC)c(NC(=O)COc2ccc(C(=O)Nc3cccc(C)c3C)cc2)c1	0.6	nt	nt	nt	nt	nt	nt
CN1c2ccc(-c3ccc(F)cc3)cc2[C@H]2[C@H](CCN2C(=O)Nc2cc(F)ccc2F)[C@H]1CO	nt	-2.2	15.2	nt	nt	nt	nt
OC[C@@H]1Nc2ccc(C3=CCCCC3)cc2[C@@H]2[C@H]1CCN2Cc1nccs1	nt	6.1	nt	nt	nt	nt	nt
CO[C@H](CN(C)Cc1ccc(-c2ccccn2)cc1)[C@@H](C)CN(C(=O)Nc1ccc(F)cc1)[C@@H](C)CO	0.1	?	100.5*	102.3*	34.1	16.9	11.8
C[C@H]1CCCCO[C@@H](CN(C)C(=O)Nc2ccc3c(c2)OCO3)[C@@H](C)CN([C@@H](C)CO)C(=O)c2cc(NC(=O)Nc3ccc(F)cc3)ccc2O1	nt	-1.4	103.0*	106.4*	74.7	-0.8	-9.3
Cc1c(CCC(=O)O)c(=O)oc2c(C)c(OCc3c(F)cccc3Cl)ccc12	-0.4	nt	nt	nt	nt	nt	nt
C[C@@H]1CN([C@H](C)CO)C(=O)c2cc(NC(=O)NC3CCCCC3)ccc2O[C@H]1CN(C)Cc1ccc(-c2ccccc2)cc1	nt	-0.6	105.3*	103.6*	13.4	25.4	17.0
C[C@H]1CN([C@@H](C)CO)S(=O)(=O)c2ccc(C#CC(C)(C)O)cc2O[C@H]1CN(C)C(=O)C1CC1	0.2	1.4	-15.2	nt	nt	nt	nt
C=C1[C@]2(C)C[C@@H]3C(=C)[C@@]4(C=CC(=O)OC4(C)C)CC[C@@]3(C)[C@]13C(=O)O[C@H](C)[C@]3(O)C2=O	0.9	nt	nt	nt	nt	nt	nt
